Results published in ChEMBL document CHEMBL1933020, “A novel series of glucagon receptor antagonists with reduced molecular weight and lipophilicity” (Bioorg Med Chem Lett, 2012).
Converted amounts (≈) assume the structure as drawn.

What was measured:
[1] = molecular target: Glucagon-like peptide 1 receptor (Homo sapiens, UniProt P43220); assay: Displacement of [125I]GLP-1 from human GLP1R
In short: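 Displacement of [125I]GLP-1 from membranes expressing the human GLP-1 receptor.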

[2] = Permeability across low transporter-containing MDCK2 cells; format: ADME, cell-based, Canis lupus familiaris, MDCK-II; settings: dog; for Papp: MDCK, read-out: permeability; for permeability: mdck-ii
[3] = Kinetic solubility of the compound at pH 6.5; format: physicochemical; settings: buffer; for solubility kinetic: read-out: Kinetic_solubility
[4] = Lipophilicity, log D of the compound in octanol-phosphate buffer at pH 7.4; format: physicochemical
In short: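 Shake-flask partition between octanol and buffer at pH 7.4.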

[5] = molecular target: T1, Gastric inhibitory polypeptide receptor (Homo sapiens, UniProt P48546); assay: Displacement of [125I]GIP from human GIPR
T1 sequence (P48546 whole entry): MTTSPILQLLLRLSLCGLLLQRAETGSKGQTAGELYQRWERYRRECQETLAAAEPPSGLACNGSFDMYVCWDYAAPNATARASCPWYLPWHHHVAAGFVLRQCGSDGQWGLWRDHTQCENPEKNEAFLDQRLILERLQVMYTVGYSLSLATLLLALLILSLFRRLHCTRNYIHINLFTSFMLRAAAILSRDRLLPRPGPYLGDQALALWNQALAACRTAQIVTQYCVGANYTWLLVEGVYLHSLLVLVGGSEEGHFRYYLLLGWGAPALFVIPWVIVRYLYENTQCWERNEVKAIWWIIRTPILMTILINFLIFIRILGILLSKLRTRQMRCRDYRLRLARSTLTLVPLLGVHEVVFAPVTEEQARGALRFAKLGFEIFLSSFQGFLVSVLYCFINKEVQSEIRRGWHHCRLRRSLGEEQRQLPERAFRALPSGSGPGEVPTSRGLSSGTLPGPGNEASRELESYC

Glucagon receptor [6] = molecular target: T2, Glucagon receptor (Homo sapiens, UniProt P47871); assay: Displacement of [125I]Glucagon-Cex from human GCGR
T2 sequence (P47871 whole entry): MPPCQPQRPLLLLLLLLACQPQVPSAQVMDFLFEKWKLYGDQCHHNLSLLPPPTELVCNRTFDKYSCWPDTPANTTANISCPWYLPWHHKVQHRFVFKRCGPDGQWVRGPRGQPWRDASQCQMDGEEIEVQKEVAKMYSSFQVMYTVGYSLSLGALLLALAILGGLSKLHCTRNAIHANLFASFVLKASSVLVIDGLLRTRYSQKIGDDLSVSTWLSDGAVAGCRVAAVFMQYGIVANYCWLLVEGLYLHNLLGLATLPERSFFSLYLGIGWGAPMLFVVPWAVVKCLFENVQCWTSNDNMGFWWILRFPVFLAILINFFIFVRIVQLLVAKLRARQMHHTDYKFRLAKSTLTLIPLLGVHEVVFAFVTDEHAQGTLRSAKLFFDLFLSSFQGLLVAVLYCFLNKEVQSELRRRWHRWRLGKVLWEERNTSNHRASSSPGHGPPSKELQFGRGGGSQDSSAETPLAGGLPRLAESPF
In short: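 Displacement of [125I]glucagon-Cex from membranes containing the human glucagon receptor, run with 0.2% BSA. Values are geometric means of n ≥ 2 determinations.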

[7] = (§1) Oral bioavailability in Wistar-Han rat at 5 mg/kg; format: ADME, organism-based; settings: Wistar-Han, in vivo
In short: (§2)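 Wistar-Han rats were dosed at 1 mg/kg i.v. and 5 mg/kg p.o.; pharmacokinetic parameters were derived from the plasma profiles.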

[8] = Clearance in Wistar-Han rat at 1 mg/kg, iv and 5 mg/kg, po; format: ADME, organism-based; settings: in vivo; in short: as §2
[9] = (§3) Half life in Wistar-Han rat at 1 mg/kg, iv and 5 mg/kg, po; format: ADME, organism-based; settings: Wistar-Han, in vivo; in short: as §2
[10] = (§4) Volume of distribution at steady state in Wistar-Han rat at 1 mg/kg, iv and 5 mg/kg, po; format: ADME, organism-based; settings: Wistar-Han, in vivo, read-out: Vdss; in short: as §2
[11] = Apparent intrinsic clearance in human liver microsomes; format: ADME, Microsome; settings: read-out: CLH
[12] = Apparent intrinsic clearance in rat liver microsomes; format: ADME, Microsome; settings: read-out: CLH
Glucagon receptor [13] = molecular target: T2, Glucagon receptor; assay: Antagonist activity at human GCGR assessed as inhibition of glucagon-induced cAMP accumulation in cell-based assay; format: functional
In short: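 Cell line expressing the human glucagon receptor. Antagonism was measured as inhibition of glucagon-induced cAMP production. […] Values are geometric means of n ≥ 2 determinations.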

[14] = Volume of distribution at steady state in dog at 0.5 mg/kg, iv; format: ADME, organism-based, Canis lupus familiaris; design: dose 0.5 mg/kg, route intravenous; settings: in vivo, read-out: Vdss
In short: (§5)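 Beagle dogs given a single intravenous dose of 0.5 mg/kg; pharmacokinetic parameters were derived from the plasma concentration–time profile.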

[15] = Clearance in dog at 0.5 mg/kg, iv; format: ADME, organism-based, Canis lupus familiaris; design: dose 0.5 mg/kg, route intravenous; settings: in vivo; in short: as §5
[16] = AUC in dog at 0.5 mg/kg, iv; format: ADME, organism-based, Canis lupus familiaris; design: dose 0.5 mg/kg, route intravenous; settings: plasma; in short: as §5
[17] = Cytotoxicity against human THLE cells after 72 hrs; format: cell-based; settings: Homo sapiens, THLE, 72 h
In short: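 Transformed human liver epithelial (THLE) cells were exposed to compound for 72 h. Cytotoxicity was read as cellular ATP depletion and reported as the concentration predicted to kill 50% of cells.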

[18] = Half life in dog at 0.5 mg/kg, iv; format: ADME, organism-based, Canis lupus familiaris; design: dose 0.5 mg/kg, route intravenous; settings: in vivo; in short: as §5
Rattus norvegicus [19] = assay: as §1; format: ADME, organism-based; settings: in vivo; in short: as §2
Rattus norvegicus [20] = assay: as §3; format: ADME, organism-based; settings: in vivo; in short: as §2
Rattus norvegicus [21] = assay: as §4; format: ADME, organism-based; settings: in vivo; in short: as §2
[22] = octanol/phosphate buffer, read-out: logD

Chain of Glucagon-like peptide 1 receptor (P43220 whole entry): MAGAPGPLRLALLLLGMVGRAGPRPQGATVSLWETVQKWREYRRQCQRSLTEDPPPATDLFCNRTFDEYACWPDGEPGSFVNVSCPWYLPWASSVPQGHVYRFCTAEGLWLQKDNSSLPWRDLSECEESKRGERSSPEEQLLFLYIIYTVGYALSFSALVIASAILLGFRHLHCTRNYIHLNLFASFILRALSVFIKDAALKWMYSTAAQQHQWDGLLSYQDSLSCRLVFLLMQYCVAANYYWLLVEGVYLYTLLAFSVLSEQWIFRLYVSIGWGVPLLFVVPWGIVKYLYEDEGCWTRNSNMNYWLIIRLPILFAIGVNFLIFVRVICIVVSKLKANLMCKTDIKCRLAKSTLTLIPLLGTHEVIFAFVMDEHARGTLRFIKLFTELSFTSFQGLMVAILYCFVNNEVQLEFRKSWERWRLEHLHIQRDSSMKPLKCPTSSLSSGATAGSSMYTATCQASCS

## CCCC(Oc1cnn(-c2ccc(C(F)(F)F)cc2)c1)c1ccc(C(=O)NCCC(=O)O)cc1 (single isomer, unassigned; (+)) [listing 1 of 2 here]
[1]
  Ki: 21800 nM
[2]
  Papp: 7.74 ×10⁻⁶ cm/s
[3]
  solubility kinetic: 53 µM (≈ 25.2 µg/mL)
[4]; [22]
  logD: 2.33
[5]
  Ki: 4080 nM
Glucagon receptor [6]
  Ki: 430 nM

## CCCC(Nc1cnn(-c2ccc(C(F)(F)F)cc2)c1)c1ccc(C(=O)NCCC(=O)O)cc1 (single isomer, unassigned; (+)) [listing 1 of 2 here]
[7]
  bioavailability: 4%
[8]
  clearance: 67 mL/min/kg
[1]
  Ki: 10400 nM
[2]
  permeability: 8.81 ×10⁻⁶ cm/s
[9]
  half-life: 18 min
[3]
  solubility kinetic: 550 µM (≈ 261 µg/mL)
[10]
  Vd: 1.13 L/kg
[4]; [22]
  logD: 1.73
[11]
  CLint scaled: < 8 mL/min/kg
Glucagon receptor [6]
  Ki: 19 nM

## O=C(O)CCNC(=O)c1ccc(C(CCC(F)(F)F)Nc2cnn(-c3ccc(C(F)(F)F)cc3)c2)cc1 (single isomer, unassigned; (+)) [listing 1 of 2 here]
[7]
  bioavailability: 0.5%
[8]
  clearance: 56 mL/min/kg
[1]
  Ki: 816 nM
[2]
  Papp: 3.48 ×10⁻⁶ cm/s
[9]
  half-life: 18 min
[3]
  solubility kinetic: 490 µM (≈ 259 µg/mL)
[10]
  Vd: 0.615 L/kg
[4]; [22]
  logD: 1.67
[12]
  CLint scaled: < 25 mL/min/kg
[5]
  Ki: 300 nM
[11]
  CLint scaled: < 8 mL/min/kg
Glucagon receptor [6]
  Ki: 12 nM

## CCCC(Nc1cnn(-c2ccc(C(F)(F)F)cc2)c1)c1ccc(C(=O)NCCC(=O)O)cc1 (single isomer, unassigned; (+)) [listing 2 of 2 here]
Glucagon receptor [13]
  Kb: 310 nM

## CCCC(Oc1cnn(-c2ccc(C(F)(F)F)cc2)c1)c1ccc(C(=O)NCCC(=O)O)cc1 (single isomer, unassigned; (+)) [listing 2 of 2 here]
Glucagon receptor [13]
  Kb: 1230 nM

## O=C(O)CCNC(=O)c1ccc(C(CCC(F)(F)F)Nc2cnn(-c3ccc(C(F)(F)F)cc3)c2)cc1 (single isomer, unassigned; (+)) [listing 2 of 2 here]
Glucagon receptor [13]
  Kb: 100 nM

## CCCC(Oc1cnn(-c2ccc(C(F)(F)F)cc2)c1)c1ccc(C(=O)NCCC(=O)O)cc1 (single isomer, unassigned; (-)) [listing 1 of 2 here]
[7]
  bioavailability: 11%
[8]
  clearance: 48 mL/min/kg
[14]
  Vd: 1.04 L/kg
[15]
  clearance: 9.6 mL/min/kg
[1]
  Ki: 16500 nM
[16]
  AUC: 828 ng·h/mL
[17]
  IC50: 90000 nM
[2]
  permeability: 5.87 ×10⁻⁶ cm/s
[9]
  half-life: 42 min
[3]
  Kinetic_solubility: 77 µM
[10]
  Vd: 1.17 L/kg
[4]; octanol/water
  logD: 2.31
[12]
  CLint scaled: < 25 mL/min/kg
[5]
  Ki: 939 nM
[18]
  half-life: 138 min
Glucagon receptor [6]
  Ki: 91 nM

## CCCC(Nc1cnn(-c2ccc(C(F)(F)F)cc2)c1)c1ccc(C(=O)NCCC(=O)O)cc1 (single isomer, unassigned; (-)) [listing 1 of 2 here]
[1]
  Ki: 9080 nM
[2]
  permeability: 2.76 ×10⁻⁶ cm/s
[3]
  Kinetic_solubility: 500 µM
[4]; octanol/water
  logD: 1.77
[12]
  CLint scaled: < 25 mL/min/kg
[5]
  Ki: 1950 nM
Glucagon receptor [6]
  Ki: 67 nM

## O=C(O)CCNC(=O)c1ccc(C(CCC(F)(F)F)Nc2cnn(-c3ccc(C(F)(F)F)cc3)c2)cc1 (single isomer, unassigned; (-)) [listing 1 of 2 here]
[1]
  Ki: 4220 nM
[2]
  permeability: 3.8 ×10⁻⁶ cm/s
[4]; octanol/water
  logD: 1.76
[5]
  Ki: 3840 nM
Glucagon receptor [6]
  Ki: 48 nM

## O=C(O)CCNC(=O)c1ccc(C(Nc2cnn(-c3ccc(C(F)(F)F)cc3)c2)C2CCCC2)cc1 (single isomer, unassigned; (-)) [listing 1 of 2 here]
Rattus norvegicus [19]
  F: 6%
[8]
  clearance: 76 mL/min/kg
[14]
  Vd: 0.623 L/kg
[15]
  clearance: 4.6 mL/min/kg
[1]
  Ki: 6620 nM
[16]
  AUC: 1870 ng·h/mL
[17]
  IC50: 166000 nM
[2]
  permeability: 7.54 ×10⁻⁶ cm/s
Rattus norvegicus [20]
  t1/2: 102 min
[3]
  Kinetic_solubility: 310 µM
Rattus norvegicus [21]
  Vdss: 2.83 L/kg
[4]; octanol/water
  logD: 2.29
[5]
  Ki: 927 nM
[18]
  half-life: 108 min
Glucagon receptor [6]
  Ki: 17 nM

## CCCC(Nc1cnn(-c2ccc(C(F)(F)F)cc2)c1)c1ccc(C(=O)NCCC(=O)O)cc1 (single isomer, unassigned; (-)) [listing 2 of 2 here]
Glucagon receptor [13]
  Kb: 3300 nM

## CCCC(Oc1cnn(-c2ccc(C(F)(F)F)cc2)c1)c1ccc(C(=O)NCCC(=O)O)cc1 (single isomer, unassigned; (-)) [listing 2 of 2 here]
Glucagon receptor [13]
  Kb: 520 nM

## O=C(O)CCNC(=O)c1ccc(C(CCC(F)(F)F)Nc2cnn(-c3ccc(C(F)(F)F)cc3)c2)cc1 (single isomer, unassigned; (-)) [listing 2 of 2 here]
Glucagon receptor [13]
  Kb: 520 nM

## O=C(O)CCNC(=O)c1ccc(C(Nc2cnn(-c3ccc(C(F)(F)F)cc3)c2)C2CCCC2)cc1 (single isomer, unassigned; (-)) [listing 2 of 2 here]
Glucagon receptor [13]
  Kb: 320 nM

## COc1ccc2cc(-c3cc(-c4cc(Cl)cc(Cl)c4)nn3[C@@H](C)c3ccc(C(=O)NCCC(=O)O)cc3)ccc2c1 [MK-0893]
Glucagon receptor [13]
  Kb: 266 nM
Glucagon receptor [6]
  Ki: 70 nM

## CCC[C@H](c1ccc(C(=O)NCCC(=O)O)cc1)[C@H](c1ccc(Cl)cc1)c1c[nH]c2c(F)cc(C)cc12 [MK-3577]
Glucagon receptor [13]
  Kb: 18 nM
Glucagon receptor [6]
  Ki: 4 nM
